Test results from paper PMC2874265 (Journal of Medicinal Chemistry, 2010).

Key:
[1] = tested on: S. aureus ATCC 29213; assay: S. aureus MIC, broth microdilution; format: cell-based; conditions: for MIC: Staphylococcus aureus, ATCC29213, read-out: S. aureus MIC + 2% BSA; for S. aureus MIC: S. aureus ATCC 29213, broth microdilution
Procedure, shortened: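 Broth microdilution MIC per CLSI recommendations against S. aureus ATCC 29213. Protein-shift runs added 2% w/v bovine serum albumin to the assay. End point reproducible within one 2-fold dilution.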

[2] = tested on: S. aureus (Smith); assay: Murine septicaemia model of staphylococcal infection; format: in vivo; conditions: SC, 3, 10, or 30 mg/kg
[3] = Mouse intravenous pharmacokinetics; format: in vivo
Procedure, shortened: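 Mice dosed intravenously, either 3 mg/kg given individually or 2 mg/kg in a cassette. Plasma sampled at 5, 15, 30, 60, 120, 240 and 480 min and concentrations measured by LC/MS/MS. AUC, C0, CL, T1/2 and V calculated from plasma concentrations.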

SMILES | MIC [1] [µg/mL] | S. aureus MIC [1] | also measured
COc1cc2nc(COc3ccc(F)c(C(N)=O)c3F)sc2nc1Cl [compound 28d] | > 64 | – | –
NC(=O)c1c(F)ccc(OCc2nc3cc(C(F)(F)F)ccc3s2)c1F [8e] | – | submicrogram/mL | –
CCOc1ccc2sc(COc3ccc(F)c(C(N)=O)c3F)nc2c1 [compound 8b] | 0.5 | submicrogram/mL | –
NC(=O)c1c(F)ccc(OCc2nc3cc(Br)ccc3s2)c1F [compound 8d] | – | submicrogram/mL | –
NC(=O)c1c(F)ccc(OCc2nc3cc(-c4ccccc4)ccc3s2)c1F [compound 8a] | 4 | – | –
CCCc1ccc2sc(COc3ccc(F)c(C(N)=O)c3F)nc2c1 [compound 11] | – | submicrogram/mL | –
NC(=O)c1c(F)ccc(OCc2nc3cc(Cl)ccc3s2)c1F [compound 8j] | 2 | – | survival of infected mice [2]: died on day 2; V ([3]; intravenous, 2 mg/kg in a cassette): 5.8 L/kg; AUC ([3]; plasma, iv, 2 mg/kg): 100 ng·h/mL; C0 ([3]; plasma, iv, 2 mg/kg): 500 ng/mL; clearance ([3]; plasma, iv, 2 mg/kg): 315 mL/min/kg; half-life ([3]; plasma, iv, 2 mg/kg): 13 min
